According to ChEMBL document CHEMBL1138362, “Dihydro-alkylthio-benzyl-oxopyrimidines as inhibitors of reverse transcriptase: synthesis and rationalization of the biological data on both wild-type enzyme and relevant clinical mutants” (J Med Chem, 2007):

How the values were obtained:
[1] = tested on: Human immunodeficiency virus 1 [K103N]; assay: Antiviral activity against HIV1 reverse transcriptase K103N mutant
[2] = tested on: Human immunodeficiency virus 1; assay: Antiviral activity against HIV1 with reverse transcriptase Y188L mutation in MT4 cells after 5 days by MTT method; type: functional, organism-based; details: Human immunodeficiency virus 1, MT4, 120 h
Outline: (§1)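 MT-4 cells from the NIH AIDS Reagent Program were infected with mutant HIV-1 (K103N or Y188L, from the MRC Centralised Facility) in the presence of graded drug concentrations. Mock-infected cells were used for cytotoxicity. Viable cells were counted by MTT colorimetry at day 5 post-infection.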

[3] = tested on: Human immunodeficiency virus 1; assay: Antiviral activity against wild type HIV1 NL4-3 in MT4 cells after 5 days by MTT method; type: functional, organism-based; details: Human immunodeficiency virus 1, NL4-3, MT4, 120 h
Outline: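 MT-4 lymphoid cells, infected with HIV-1 or mock-infected (for cytotoxicity), held with a range of drug concentrations; viable cells scored at day 5 post-infection by tetrazolium (MTT) colorimetry.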

[4] = tested on: Human immunodeficiency virus type 1 reverse transcriptase (Human immunodeficiency virus 1), Q72547 [Y181I]; assay: Antiviral activity against HIV1 reverse transcriptase Y181I mutant
[5] = tested on: Human immunodeficiency virus 1; assay: Antiviral activity against HIV1 with reverse transcriptase IRLL98 mutation in MT4 cells after 5 days by MTT method relative to wild type NL4-3; type: functional
[6] = tested on: Human immunodeficiency virus 1; assay: Antiviral activity against HIV1 with reverse transcriptase Y181C mutation in MT4 cells after 5 days by MTT method; type: functional, organism-based; details: Human immunodeficiency virus 1, MT4, 120 h
[7] = tested on: Human immunodeficiency virus 1; assay: Antiviral activity against HIV1 with reverse transcriptase K103N mutation in MT4 cells after 5 days by MTT method; type: functional, organism-based; details: Human immunodeficiency virus 1, MT4, 120 h; outline: as §1
[8] = target: Human immunodeficiency virus type 1 reverse transcriptase (Human immunodeficiency virus 1) (UniProt Q72547); assay: Antiviral activity against wild type HIV1 reverse transcriptase

SMILES | ID50 [1] [µM] | EC50 [2] [µM] | EC50 [3] [nM] | ID50 [4] [µM] | Fold change [5] | EC50 [6] [nM] | EC50 [7] [µM] | ID50 [8] [µM]
CCc1c(Cc2c(Cl)cccc2Cl)nc(SCc2ccc(C#N)cc2)[nH]c1=O | > 20 | > 58.1 | 44 | > 20 | 194 | 3050 | 8.84 | 0.1
COC(=O)c1ccc(CSc2nc(Cc3c(F)cccc3F)c(C)c(=O)[nH]2)cc1 | > 20 | > 34.1 | 142 | > 20 | 6.9 | 1350 | 11.2 | 0.5
Cc1cn([C@H]2C[C@H](N=[N+]=[N-])[C@@H](CO)O2)c(=O)[nH]c1=O [ZIDOVUDINE] |  |  |  |  | 3 |  |  | 
Cc1c(Cc2c(Cl)cccc2Cl)nc(SCC(=O)c2ccc(C#N)cc2)[nH]c1=O | > 20 | > 56.3 | 1080 | > 20 | 3.2 | 1310 | 12.2 | 0.2
O=C1Nc2ccc(Cl)cc2C(C#CC2CC2)(C(F)(F)F)O1 (single isomer, unassigned) [EFAVIRENZ] |  |  |  |  | 300 |  |  | 
CCc1c(Cc2c(F)cccc2F)nc(SCc2ccc(C#N)cc2)[nH]c1=O | 7.5 | > 63 | 75 | > 20 | 45.3 | 1330 | 7.78 | 0.17
COc1ccc(CSc2nc(Cc3c(F)cccc3F)c(C)c(=O)[nH]2)cc1OC | > 20 | > 39.7 | 200 | > 20 | 1.5 | 740 | 9.33 | 0.5
Cc1c(Cc2c(F)cccc2F)nc(SCc2ccc3c(c2)OCO3)[nH]c1=O | > 20 | > 62.2 | 150 | > 20 | 1.8 | 1320 | 10.2 | > 20
CC(=O)Oc1ccc(CSc2nc(Cc3c(Cl)cccc3Cl)c(C)c(=O)[nH]2)cc1 | > 20 | > 55.7 | 127 | > 20 |  | 8640 | > 55.7 | 0.085
CCOc1ccc(CSc2nc(Cc3c(F)cccc3F)c(C)c(=O)[nH]2)cc1 | > 20 | > 62.2 | 370 | > 20 |  | 1190 | > 62.2 | 0.8
CCc1c(Cc2c(F)cccc2F)nc(SCc2ccc(OC)cc2)[nH]c1=O | > 20 | > 62.2 | 12 | > 20 |  | 1450 | 10.3 | 0.03
CC(=O)Oc1ccc(CSc2nc(Cc3c(F)cccc3F)c(C)c(=O)[nH]2)cc1 | > 20 | > 60.1 | 22900 | > 20 |  | > 60100 | > 60.1 | 48
